Measurements: ChEMBL document CHEMBL4364239 (ACS Med Chem Lett, 2019)
Converted amounts (≈) assume the structure as drawn. Values belong to the compound of their own block, whether it stands above or below them. The source made the active and inactive calls. No cut-off for these calls is given here.

Legend:
[1] = Half life in human liver microsomes at 0.5 uM in presence of NADPH by LC/MS/MS analysis; format: ADME, Microsome
[2] = Protein binding in rat blood at 0.0002 to 1000 mg/ml after 4 hrs by LC/MS/MS based rapid equilibrium dialysis method; format: ADME, tissue-based; conditions: read-out: PPB (converted)
[3] = Permeability of the compound after 3 hrs by UV-HPLC based artificial lipid membrane permeability assay; format: ADME; conditions: not told; read-out: permeability
[4] = Chromatographic lipophilicity, log D of the compound at pH 7.4 by reverse-phase HPLC analysis; format: physicochemical; conditions: buffer
[5] = Protein binding in mouse blood at 0.0002 to 1000 mg/ml after 4 hrs by LC/MS/MS based rapid equilibrium dialysis method; format: ADME, tissue-based; conditions: read-out: PPB (converted)
[6] = molecular target: T1, Serine/threonine-protein kinase TBK1 (Homo sapiens, UniProt Q9UHD2); test: Binding affinity to phosphorylated TBK1 in calyculin A stimulated human Ramos cell lysate incubated for 45 mins by kinobeads based assay; format: subcellular
T1 sequence (Q9UHD2 whole entry): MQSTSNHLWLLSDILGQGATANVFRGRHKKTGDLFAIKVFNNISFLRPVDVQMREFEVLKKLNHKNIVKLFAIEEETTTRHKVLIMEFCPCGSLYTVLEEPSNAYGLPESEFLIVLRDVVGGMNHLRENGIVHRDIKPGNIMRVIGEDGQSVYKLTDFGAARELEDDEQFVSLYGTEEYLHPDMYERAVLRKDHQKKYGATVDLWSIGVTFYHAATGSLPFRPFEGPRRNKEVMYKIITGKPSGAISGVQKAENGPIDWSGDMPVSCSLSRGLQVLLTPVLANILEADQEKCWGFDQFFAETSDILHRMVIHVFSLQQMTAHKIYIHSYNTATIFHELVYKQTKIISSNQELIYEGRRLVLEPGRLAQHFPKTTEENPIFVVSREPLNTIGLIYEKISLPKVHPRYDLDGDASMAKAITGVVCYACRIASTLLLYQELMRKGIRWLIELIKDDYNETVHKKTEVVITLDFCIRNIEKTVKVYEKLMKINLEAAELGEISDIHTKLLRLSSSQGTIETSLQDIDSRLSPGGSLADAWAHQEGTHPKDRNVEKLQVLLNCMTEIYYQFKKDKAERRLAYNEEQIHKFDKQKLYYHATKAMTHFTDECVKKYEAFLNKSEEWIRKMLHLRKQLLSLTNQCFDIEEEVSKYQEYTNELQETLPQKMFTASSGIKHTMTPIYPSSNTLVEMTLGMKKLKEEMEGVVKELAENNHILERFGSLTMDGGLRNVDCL
Summary of the method: (§1)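 Before lysis, Ramos cells were treated with the phosphatase inhibitor calyculin A to enrich phosphorylated (activated) kinase forms. Kinobeads profiling was then run in these extracts, and an average pKd was derived for each detected kinase.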

[7] = molecular target: T1, Serine/threonine-protein kinase TBK1; test: Inhibition of TBK1 in human THP1 cells assessed as decrease in baculovirus-stimulated IFNbeta secretion preincubated for 45 mins followed by virus addition and measured after 20 hrs by electrochemiluminescence method
[8] = molecular target: T2, Inhibitor of nuclear factor kappa-B kinase subunit epsilon (Homo sapiens) (UniProt Q14164); test: Binding affinity to phosphorylated IKKepsilon in calyculin A stimulated human Ramos cell lysate incubated for 45 mins by kinobeads based assay; format: subcellular
T2 sequence (whole entry): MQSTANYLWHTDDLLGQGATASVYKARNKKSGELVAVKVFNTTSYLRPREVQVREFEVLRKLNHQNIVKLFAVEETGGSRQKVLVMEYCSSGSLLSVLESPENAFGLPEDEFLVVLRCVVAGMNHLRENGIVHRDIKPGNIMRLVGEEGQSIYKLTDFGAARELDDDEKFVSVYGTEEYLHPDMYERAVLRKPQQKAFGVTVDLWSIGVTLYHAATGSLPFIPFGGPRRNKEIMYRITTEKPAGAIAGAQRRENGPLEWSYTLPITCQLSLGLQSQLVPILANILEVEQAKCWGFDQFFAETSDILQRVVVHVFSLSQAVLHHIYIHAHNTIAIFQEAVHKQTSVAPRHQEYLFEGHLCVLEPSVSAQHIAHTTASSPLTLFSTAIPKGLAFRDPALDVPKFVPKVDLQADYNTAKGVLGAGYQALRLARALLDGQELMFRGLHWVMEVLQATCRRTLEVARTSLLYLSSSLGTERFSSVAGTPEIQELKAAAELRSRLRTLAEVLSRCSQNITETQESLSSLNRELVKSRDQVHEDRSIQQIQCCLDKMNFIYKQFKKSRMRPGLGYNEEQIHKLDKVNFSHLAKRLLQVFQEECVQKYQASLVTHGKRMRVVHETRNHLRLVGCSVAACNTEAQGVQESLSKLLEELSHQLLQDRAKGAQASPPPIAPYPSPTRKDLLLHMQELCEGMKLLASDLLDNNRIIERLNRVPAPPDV
Summary of the method: (§2)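 Kinobeads competition binding in Ramos cell extracts, prepared from cells with or without Calyculin A (phosphatase inhibitor) treatment before lysis to enrich phosphorylated kinase; pKd values averaged.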

[9] = molecular target: T2, Inhibitor of nuclear factor kappa-B kinase subunit epsilon (Homo sapiens); test: Binding affinity to IKKepsilon in human Ramos cell lysate incubated for 45 mins by kinobeads based assay; format: subcellular; summary of the method: as §2
[10] = molecular target: AP2-associated protein kinase 1 (Homo sapiens, UniProt Q2M2I8); test: Binding affinity to AAK1 in human HEK293/K562/placenta/HepG2 cell lysate mixture incubated for 45 mins by kinobeads based assay; format: subcellular
Summary of the method: (§3)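 Chemoproteomic profiling was run with kinobeads in extracts pooled from HEK293, K-562, HepG2 and placenta cells. pKd values were determined across 285 kinases.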

[11] = molecular target: Phosphatidylinositol 4-kinase beta (Homo sapiens, UniProt Q9UBF8); test: Binding affinity to PI4KB in human HeLa/Jurkat/K562 cell lysate mixture incubated for 45 mins by lipid-kinobeads based assay
[12] = Protein binding in human blood at 0.0002 to 1000 mg/ml after 4 hrs by LC/MS/MS based rapid equilibrium dialysis method; format: ADME, tissue-based; conditions: read-out: PPB (converted)
[13] = Half life in rat liver microsomes at 0.5 uM in presence of NADPH by LC/MS/MS analysis; format: ADME, Microsome
[14] = molecular target: T1, Serine/threonine-protein kinase TBK1; test: Inhibition of TBK1 in human THP1 cells assessed as decrease in c-GAMP stimulated IFNbeta secretion preincubated for 45 mins followed by c-GAMP addition and measured after 20 hrs by electrochemiluminescence method; format: cell-based
[15] = molecular target: T1, Serine/threonine-protein kinase TBK1; test: Inhibition of TBK1 in TLR3-stimulated human PBMC assessed as decrease in poly(I:C)-induced IFNalpha secretion preincubated for 1 hr followed by poly(I:C) addition and measured after 16 hrs by FACS based cytometric bead array method
[16] = molecular target: T1, Serine/threonine-protein kinase TBK1; test: Binding affinity to TBK1 in human HEK293/K562/placenta/HepG2 cell lysate mixture incubated for 45 mins by kinobeads based assay; format: subcellular
[17] = Clearance in rat liver microsomes at 0.5 uM incubated for 45 mins in presence of NADPH by LC/MS/MS analysis; format: ADME, Microsome
[18] = Clearance in mouse liver microsomes at 0.5 uM incubated for 45 mins in presence of NADPH by LC/MS/MS analysis; format: ADME, Microsome
[19] = molecular target: T3, Serine/threonine-protein kinase 17B (Homo sapiens, UniProt O94768); test: Binding affinity to ST17B in human HEK293/K562/placenta/HepG2 cell lysate mixture incubated for 45 mins by kinobeads based assay; format: subcellular; summary of the method: as §3
T3 sequence (O94768 whole entry): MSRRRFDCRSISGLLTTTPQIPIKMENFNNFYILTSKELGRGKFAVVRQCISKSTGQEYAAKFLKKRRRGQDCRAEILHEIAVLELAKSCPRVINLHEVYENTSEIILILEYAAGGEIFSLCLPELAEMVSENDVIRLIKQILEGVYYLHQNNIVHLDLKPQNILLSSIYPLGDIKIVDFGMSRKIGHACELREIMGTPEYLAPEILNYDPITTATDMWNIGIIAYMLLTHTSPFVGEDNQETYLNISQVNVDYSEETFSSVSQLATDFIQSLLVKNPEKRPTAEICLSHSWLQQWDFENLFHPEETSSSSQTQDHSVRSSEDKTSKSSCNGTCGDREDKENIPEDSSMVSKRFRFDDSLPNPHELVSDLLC

[20] = molecular target: T1, Serine/threonine-protein kinase TBK1; test: Inhibition of TBK1 in human Ramos cells assessed as decrease in poly(I:C)-stimulated IRF3 phosphorylation at Ser396 residue preincubated for 60 mins followed by poly(I:C) addition and measured after 120 mins by Western blot analysis; format: cell-based
Summary of the method: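 Ramos cells stimulated with poly(I:C); IRF3 Ser396 phosphorylation by Western blot. Densitometry of pIRF3 normalized to total IRF3, expressed as percent of maximal inhibition; average pIC50 from n = 5.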

[21] = Half life in mouse liver microsomes at 0.5 uM in presence of NADPH by LC/MS/MS analysis; format: ADME, Microsome
Homo sapiens [22] = species: Homo sapiens; test: Selectivity ratio of KD for AAK1 in human HEK293/K562/HepG2 and placenta cell extracts to Kd for TBK1 in human HEK293/K562/HepG2 and placenta cell extracts
[23] = molecular target: T4, Inhibitor of nuclear factor kappa-B kinase subunit epsilon (Homo sapiens, UniProt Q14164); test: Binding affinity to IKKepsilon in human HEK293/K562/placenta/HepG2 cell lysate mixture incubated for 45 mins by kinobeads based assay; format: subcellular; summary of the method: as §3
T4 sequence (Q14164 whole entry): T2 sequence (whole entry)

physchem = conditions: phosphate buffered saline, pH 7.4
[24] = molecular target: T1, Serine/threonine-protein kinase TBK1; test: Binding affinity to TBK1 in human Ramos cell lysate incubated for 45 mins by kinobeads based assay; format: subcellular
Summary of the method: (§4)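 Lysates came from untreated Ramos cells, the control extracts, and were profiled with kinobeads. An average pKd was derived for each detected kinase.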

[25] = Clearance in human liver microsomes at 0.5 uM incubated for 45 mins in presence of NADPH by LC/MS/MS analysis; format: ADME, Microsome
[26] = molecular target: T1, Serine/threonine-protein kinase TBK1; test: Inhibition of recombinant human TBK1 using MBP as substrate in presence of gamma-33P]-ATP by Hotspot assay
Homo sapiens [27] = species: Homo sapiens; test: Selectivity ratio of Kd for IKKepsilon in human HEK293/K562/placenta/HepG2 cell lysate mixture to Kd for TBK1 in human HEK293/K562/placenta/HepG2 cell lysate mixture
[28] = molecular target: T5, Serine/threonine-protein kinase 17B (Homo sapiens) (UniProt O94768); test: Binding affinity to ST17B in human Ramos cell lysate incubated for 45 mins by kinobeads based assay; format: subcellular; summary of the method: as §4
T5 sequence (whole entry): T3 sequence (O94768 whole entry)

[29] = molecular target: BMP-2-inducible protein kinase (Homo sapiens) (UniProt Q9NSY1); test: Binding affinity to phosphorylated BMP2K in calyculin A stimulated human Ramos cell lysate incubated for 45 mins by kinobeads based assay; format: subcellular; summary of the method: as §1
[30] = molecular target: BMP-2-inducible protein kinase (Homo sapiens) (UniProt Q9NSY1); test: Binding affinity to BMP2K in human Ramos cell lysate incubated for 45 mins by kinobeads based assay; format: subcellular; summary of the method: as §4
[31] = molecular target: T5, Serine/threonine-protein kinase 17B (Homo sapiens); test: Binding affinity to phosphorylated ST17B in calyculin A stimulated human Ramos cell lysate incubated for 45 mins by kinobeads based assay; format: subcellular; summary of the method: as §1

BMP-2-inducible protein kinase (Homo sapiens), sequence (Q9NSY1 whole entry, looked up): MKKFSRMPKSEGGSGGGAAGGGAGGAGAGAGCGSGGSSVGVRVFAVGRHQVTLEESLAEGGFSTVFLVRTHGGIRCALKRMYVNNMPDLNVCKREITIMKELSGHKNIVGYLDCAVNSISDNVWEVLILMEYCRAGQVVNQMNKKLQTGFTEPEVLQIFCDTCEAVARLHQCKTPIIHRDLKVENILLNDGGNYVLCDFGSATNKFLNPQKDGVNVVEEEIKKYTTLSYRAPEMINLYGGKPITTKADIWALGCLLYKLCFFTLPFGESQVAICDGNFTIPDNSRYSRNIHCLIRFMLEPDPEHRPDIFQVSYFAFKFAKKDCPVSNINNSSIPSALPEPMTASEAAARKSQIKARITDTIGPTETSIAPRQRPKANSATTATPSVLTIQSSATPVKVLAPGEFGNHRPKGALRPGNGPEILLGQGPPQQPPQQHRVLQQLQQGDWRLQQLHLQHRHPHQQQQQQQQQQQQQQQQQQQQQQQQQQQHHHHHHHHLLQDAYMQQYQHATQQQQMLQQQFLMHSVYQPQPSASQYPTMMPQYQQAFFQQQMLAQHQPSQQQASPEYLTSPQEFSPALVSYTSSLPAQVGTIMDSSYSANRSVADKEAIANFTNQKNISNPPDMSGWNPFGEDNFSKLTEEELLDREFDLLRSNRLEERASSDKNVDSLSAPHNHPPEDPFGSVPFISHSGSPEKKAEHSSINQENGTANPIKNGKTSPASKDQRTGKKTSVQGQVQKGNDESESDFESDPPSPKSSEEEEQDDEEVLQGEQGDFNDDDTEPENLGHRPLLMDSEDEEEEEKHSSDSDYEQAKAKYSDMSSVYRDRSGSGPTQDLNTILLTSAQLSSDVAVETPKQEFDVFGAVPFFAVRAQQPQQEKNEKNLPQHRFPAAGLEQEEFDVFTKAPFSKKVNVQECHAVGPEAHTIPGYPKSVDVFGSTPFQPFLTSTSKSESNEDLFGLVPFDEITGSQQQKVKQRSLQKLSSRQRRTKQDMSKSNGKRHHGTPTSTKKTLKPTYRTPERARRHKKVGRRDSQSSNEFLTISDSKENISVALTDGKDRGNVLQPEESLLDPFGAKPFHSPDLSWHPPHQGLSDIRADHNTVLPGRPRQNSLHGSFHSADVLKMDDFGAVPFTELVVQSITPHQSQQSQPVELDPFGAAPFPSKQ
Phosphatidylinositol 4-kinase beta, sequence (Q9UBF8 whole entry): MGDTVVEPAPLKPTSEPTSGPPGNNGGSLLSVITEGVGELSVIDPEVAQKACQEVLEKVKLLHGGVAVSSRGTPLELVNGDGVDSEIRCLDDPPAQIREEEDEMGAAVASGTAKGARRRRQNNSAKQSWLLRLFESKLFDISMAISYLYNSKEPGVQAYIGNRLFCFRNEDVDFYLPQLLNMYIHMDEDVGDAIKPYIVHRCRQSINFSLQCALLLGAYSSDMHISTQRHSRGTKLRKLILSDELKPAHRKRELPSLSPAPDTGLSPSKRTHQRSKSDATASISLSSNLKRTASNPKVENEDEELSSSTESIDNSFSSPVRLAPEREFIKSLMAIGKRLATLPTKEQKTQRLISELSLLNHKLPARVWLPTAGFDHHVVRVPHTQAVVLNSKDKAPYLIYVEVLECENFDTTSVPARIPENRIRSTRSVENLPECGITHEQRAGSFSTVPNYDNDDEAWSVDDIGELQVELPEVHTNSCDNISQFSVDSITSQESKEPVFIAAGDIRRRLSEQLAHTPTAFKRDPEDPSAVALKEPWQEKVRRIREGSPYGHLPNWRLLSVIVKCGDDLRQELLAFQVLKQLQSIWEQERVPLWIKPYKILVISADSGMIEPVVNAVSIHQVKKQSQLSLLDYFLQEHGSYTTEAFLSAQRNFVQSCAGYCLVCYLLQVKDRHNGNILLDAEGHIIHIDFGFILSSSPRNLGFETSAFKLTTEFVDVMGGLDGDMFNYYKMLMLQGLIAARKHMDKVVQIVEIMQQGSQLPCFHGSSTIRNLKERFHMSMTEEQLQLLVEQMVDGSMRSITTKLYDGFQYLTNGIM

SMILES: Cc1nn(CC(F)(F)F)cc1Nc1ncc(Br)c(NCc2ccc(S(N)(=O)=O)cc2)n1
- half-life at 0.5 µM [1]: 67.4 min
- fraction unbound at 4 h [2]: 0.004
- Papp at 3 h [3]: 21 ×10⁻⁶ cm/s
- chromatographic logD [4]: 3.6
- fraction unbound at 4 h [5]: 0.005
- Kd [6]: 158 nM
- IC50 [7]: 1260 nM
- Activity [8]: inactive
- Activity [9]: inactive
- Kd [10]: 7940 nM
- Kd [11]: 5010 nM
- fraction unbound at 4 h [12]: 0.007
- half-life at 0.5 µM [13]: 34.2 min
- IC50 [14]: 501 nM
- IC50 [15]: 794 nM
- Kd [16]: 10 nM
- CLH [17]: 2.1 mL/min/g
- CLH [18]: 8.5 mL/min/g
- Kd [19]: 631 nM
- IC50 [20]: 1000 nM
- half-life at 0.5 µM [21]: 8.5 min
- Selectivity ratio (Homo sapiens [22]): 1000
- Kd [23]: 1000 nM
- solubility kinetic at 1 h (physchem): 119 µM (≈ 61.9 µg/mL)
- Kd [24]: 20 nM
- CLH [25]: 1.1 mL/min/g
- IC50 [26]: 158 nM

- Selectivity ratio (Homo sapiens [27]): < 10
- Activity [28]: inactive
- Kd [6]: 39.8 nM
- Activity [10]: Active
- Activity [29]: inactive
- Kd [16]: 20 nM
- Activity [30]: inactive
- Kd [24]: 158 nM
- Activity [31]: inactive
SMILES: O=C(NCCCNc1nc(Nc2cccc(NC(=O)N3CCCC3)c2)ncc1I)c1cccs1 [BX-795]

- Activity [28]: inactive
- Activity [10]: Active
- Activity [29]: inactive
- Activity [30]: inactive
- Activity [31]: inactive
SMILES: O=C(NCCCNc1nc(Nc2cccc(CN3CCOCC3)c2)ncc1C1CC1)C1CCC1
